# Data from ChEMBL document CHEMBL1126881, “3-Nitro-3,4-dihydro-2(1H)-quinolones. Excitatory amino acid antagonists acting at glycine-site NMDA and (RS)-alpha-amino-3-hydroxy-5-methyl-4-isoxazolepropionic acid receptors” (J Med Chem, 1993).
# Key:
# [1] = pKa value was determined; format: physicochemical
# [2] = biological target: Glutamate receptor ionotropic, NMDA 1 (Rattus norvegicus, UniProt P35439); test: Binding affinity towards NMDA receptor to displace [3H]L-689,560 from rat cortical membranes
# [3] = pKa value was determined; Value ranges from 5-6; format: physicochemical
# Mus musculus [4] = test: In vivo evaluation to protect DBA/2 mice against audiogenic seizure at 75 mg/kg ip 30 min prior to noise stimulation; 2 out of 8 mouse effected; format: functional; conditions: route intraperitoneal
# Rattus norvegicus [5] = species on record: Rattus norvegicus; test: In vitro evaluation to antagonize NMDA responses in rat cortical slice preparation; format: functional
# Summary of the method: (§1)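 Rat cortical slice preparation. Apparent Kb was calculated from the rightward shift of the agonist (NMDA or AMPA) concentration-response curve produced by the antagonist. Values are means of three determinations.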
# Rattus norvegicus [6] = species on record: Rattus norvegicus; test: In vitro evaluation to antagonize AMPA responses in rat cortical slice preparation; format: functional; summary of the method: as §1
# Mus musculus [7] = test: In vivo evaluation to protect DBA/2 mice against audiogenic seizure at 100 mg/kg ip 30 min prior to noise stimulation; 0 out of 8 mouse effected; format: functional; conditions: route intraperitoneal
# Mus musculus [8] = test: In vivo evaluation to protect DBA/2 mice against audiogenic seizure at 50 mg/kg ip 30 min prior to noise stimulation; 0 out of 8 mouse effected; format: functional; conditions: route intraperitoneal
# Mus musculus [9] = test: In vivo evaluation to protect DBA/2 mice against audiogenic seizure ip 30 min prior to noise stimulation; format: functional
# Summary of the method: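 DBA/2 mice dosed intraperitoneally 30 min before noise stimulation and scored for protection against audiogenic seizure. Results are reported as ED50 (mg/kg) or as number protected/number tested at a single dose (50, 75 or 100 mg/kg, groups of 8).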
Structure (SMILES),pKa [1],IC50 [2] [µM],Kb (Rattus norvegicus [5]),other results
COC(=O)CC1c2ccc(Cl)cc2NC(=O)C1C(=O)OC (stereo not given),> 11,> 100,,
COC(=O)CC1c2ccc(Cl)cc2NC(=O)C1[N+](=O)[O-] (stereo not given),,1.32,7 µM,pKa [3]: ~5; Protected (Mus musculus [4]): 2; Kb (Rattus norvegicus [6]): 139 µM
COC(=O)CC1c2ccc(Cl)cc2NC(=O)C1C#N (stereo not given),10.2,12,,
COC(=O)CC1c2ccc(Cl)cc2NC(=O)C1S(=O)(=O)c1ccccc1 (stereo not given),10.8,> 100,,
COC(=O)CC1c2ccccc2NC(=O)C1[N+](=O)[O-] (stereo not given),,28.6,,
O=C(CC1c2ccc(Cl)cc2NC(=O)C1[N+](=O)[O-])Nc1ccccc1 (stereo not given),,7.43,> 10 µM,
CNC(=O)CC1c2ccc(Cl)cc2NC(=O)C1[N+](=O)[O-] (stereo not given),,12.4,>30,
COC(=O)CC1c2ccc(Cl)cc2NC(=O)C1C(=O)c1ccccc1 (stereo not given),~9,> 100,,
O=C(CC1c2ccc(Cl)cc2NC(=O)C1[N+](=O)[O-])NCc1ccccc1 (stereo not given),,2.53,,Protected (Mus musculus [7]): 0
COC(=O)Cc1c(C(=O)OC)c(O)nc2cc(Cl)ccc12,,> 100,,
CCOC(=O)CC1c2ccc(Cl)cc2NC(=O)C1[N+](=O)[O-] (stereo not given),,2.23,8.1 µM,
CN(C(=O)CC1c2ccc(Cl)cc2NC(=O)C1[N+](=O)[O-])c1ccccc1 (stereo not given),,1.84,> 10 µM,Protected (Mus musculus [8]): 0
CN(C)C(=O)CC1c2ccc(Cl)cc2NC(=O)C1[N+](=O)[O-] (stereo not given),,,22.2 µM,Protected (Mus musculus [7]): 0
O=C1Nc2cc(Cl)ccc2CC1[N+](=O)[O-] (stereo not given),,0.414,6.7 µM,ED50 (Mus musculus [9]): 13.2 mg/kg; Kb (Rattus norvegicus [6]): 9.2 µM
COC(=O)CC1CC(=O)Nc2cc(Cl)ccc21 (stereo not given),,> 100,,
COC(=O)CC1c2ccc(Cl)cc2NC(=O)C1S(C)(=O)=O (stereo not given),> 11,> 100,,
COC(=O)CC1c2ccc(Cl)cc2NC(=O)C1S(=O)(=O)c1ccc([N+](=O)[O-])cc1 (stereo not given),9.9,> 100,,
Cc1noc(CC2c3ccc(Cl)cc3NC(=O)C2[N+](=O)[O-])n1 (stereo not given),,5.59,25.9 µM,Protected (Mus musculus [7]): 0
